# Results published in ChEMBL document CHEMBL1148356, “Synthesis and biological evaluation of 3-heterocyclyl-7,8,9,10-tetrahydro-(7,10-ethano)-1,2,4-triazolo[3,4-a]phthalazines and analogues as subtype-selective inverse agonists for the GABA(A)alpha5 benzodiazepine binding site” (J Med Chem, 2004).
# Target: T1, GABA-A receptor; alpha-1/beta-3/gamma-2 (Homo sapiens, UniProt P14867+P18507+P28472)
# T1 sequence (P14867 whole entry): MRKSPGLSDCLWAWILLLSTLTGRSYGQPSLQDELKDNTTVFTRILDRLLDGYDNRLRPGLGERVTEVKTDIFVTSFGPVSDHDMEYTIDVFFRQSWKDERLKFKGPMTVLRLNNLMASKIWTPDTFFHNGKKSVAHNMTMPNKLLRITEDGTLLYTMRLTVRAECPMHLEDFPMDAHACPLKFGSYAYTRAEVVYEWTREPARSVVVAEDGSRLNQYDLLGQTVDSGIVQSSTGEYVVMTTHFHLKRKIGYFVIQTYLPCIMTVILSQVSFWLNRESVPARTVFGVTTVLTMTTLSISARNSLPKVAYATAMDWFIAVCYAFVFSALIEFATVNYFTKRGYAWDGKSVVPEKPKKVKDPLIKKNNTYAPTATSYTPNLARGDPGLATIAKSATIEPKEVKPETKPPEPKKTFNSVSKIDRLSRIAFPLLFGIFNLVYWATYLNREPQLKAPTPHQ
# T1 sequence (P18507 whole entry): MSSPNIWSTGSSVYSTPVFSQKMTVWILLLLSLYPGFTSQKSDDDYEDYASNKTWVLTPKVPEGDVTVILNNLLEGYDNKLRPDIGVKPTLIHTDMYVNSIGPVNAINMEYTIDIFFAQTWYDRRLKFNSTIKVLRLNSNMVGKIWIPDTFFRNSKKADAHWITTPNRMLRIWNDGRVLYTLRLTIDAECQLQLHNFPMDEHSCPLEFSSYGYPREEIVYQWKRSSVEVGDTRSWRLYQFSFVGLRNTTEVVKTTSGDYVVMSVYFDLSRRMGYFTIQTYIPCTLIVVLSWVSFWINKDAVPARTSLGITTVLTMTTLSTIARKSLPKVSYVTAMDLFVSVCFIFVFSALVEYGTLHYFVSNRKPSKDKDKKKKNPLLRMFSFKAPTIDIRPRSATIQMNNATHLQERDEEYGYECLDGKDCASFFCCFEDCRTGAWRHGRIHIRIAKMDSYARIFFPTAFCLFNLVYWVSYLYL
# T1 sequence (P28472 whole entry): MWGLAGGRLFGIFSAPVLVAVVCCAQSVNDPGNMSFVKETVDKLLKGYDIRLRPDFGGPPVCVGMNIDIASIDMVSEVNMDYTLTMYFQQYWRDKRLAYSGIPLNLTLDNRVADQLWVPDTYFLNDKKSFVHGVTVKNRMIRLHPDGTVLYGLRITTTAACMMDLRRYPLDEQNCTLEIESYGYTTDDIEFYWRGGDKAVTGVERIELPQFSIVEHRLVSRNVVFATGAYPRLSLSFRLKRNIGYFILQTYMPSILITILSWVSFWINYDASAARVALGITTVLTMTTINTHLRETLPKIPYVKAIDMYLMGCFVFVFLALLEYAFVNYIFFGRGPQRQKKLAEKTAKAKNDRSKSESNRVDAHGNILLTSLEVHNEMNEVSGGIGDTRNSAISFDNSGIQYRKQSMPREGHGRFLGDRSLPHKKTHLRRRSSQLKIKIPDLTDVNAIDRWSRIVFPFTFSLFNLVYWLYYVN
# Experiment: Binding affinity towards human alpha-1-beta-3-gamma-2 GABA-A receptor using [3H]Ro-151788 expressed in L(tk-) cells
# Format: cell-based
# Details: not given
row,Structure (SMILES),Ki [nM]
1,Cc1noc(-c2nnc3c4c(c(OCc5ccccc5C#N)nn23)C2CCC4CC2)n1,17.5
2,Cc1cccc(COc2nn3c(-c4csc(C)n4)nnc3c3c2C2CCC3CC2)n1,> 1000
3,Cc1cccc(COc2nn3c(-c4nc(-c5cccnc5)no4)nnc3c3c2C2CCC3CC2)n1,> 1000
4,Cc1noc(-c2nnc3c4c(c(OCc5cccnc5)nn23)C2CCC4CC2)n1,26.8
5,Cc1cccc(COc2nn3c(-c4cccs4)nnc3c3c2C2CCC3CC2)n1,115
6,Cc1cccc(COc2nn3c(-c4nc(-c5ccccc5)no4)nnc3c3c2C2CCC3CC2)n1,> 1000
7,CCc1noc(-c2nnc3c4c(c(OCc5cccc(C)n5)nn23)C2CCC4CC2)n1,171
8,Cc1cccc(COc2nn3c(-c4nc(-c5ccncc5)no4)nnc3c3c2C2CCC3CC2)n1,> 1000
9,Cc1cccc(COc2nn3c(-c4nc(C(C)C)no4)nnc3c3c2C2CCC3CC2)n1,> 1000

# Target: T2, GABA-A receptor; alpha-5/beta-3/gamma-2 (Homo sapiens, UniProt P18507+P28472+P31644)
# T2 sequence (P18507 whole entry): T1 sequence (P18507 whole entry)
# T2 sequence (P28472 whole entry): T1 sequence (P28472 whole entry)
# T2 sequence (P31644 whole entry): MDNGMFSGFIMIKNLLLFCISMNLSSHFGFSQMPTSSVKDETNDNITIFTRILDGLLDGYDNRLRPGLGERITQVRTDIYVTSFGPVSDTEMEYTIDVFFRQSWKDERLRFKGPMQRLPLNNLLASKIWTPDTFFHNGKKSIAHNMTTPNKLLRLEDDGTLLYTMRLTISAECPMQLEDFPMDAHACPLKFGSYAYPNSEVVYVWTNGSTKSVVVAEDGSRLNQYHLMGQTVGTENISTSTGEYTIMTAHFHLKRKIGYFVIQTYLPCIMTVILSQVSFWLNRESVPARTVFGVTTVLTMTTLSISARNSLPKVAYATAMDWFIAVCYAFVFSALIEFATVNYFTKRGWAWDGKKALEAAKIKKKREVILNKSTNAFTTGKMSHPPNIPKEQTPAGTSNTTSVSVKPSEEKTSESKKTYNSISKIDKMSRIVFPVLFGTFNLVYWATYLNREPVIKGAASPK
# Experiment: Binding affinity towards human alpha-5-beta-3-gamma-2 GABA-A receptor using [3H]Ro-151788 expressed in L(tk-) cells
# Format: cell-based
# Details: not given
row,Structure (SMILES),Ki [nM]
1,Cc1ccc(-c2nc3ccc(C)cn3c2CC(=O)N(C)C)cc1 [ZOLPIDEM],> 10000
2,Cc1noc(-c2nnc3c4c(c(OCc5ccccc5C#N)nn23)C2CCC4CC2)n1,0.44
3,Cc1cccc(COc2nn3c(-c4csc(C)n4)nnc3c3c2C2CCC3CC2)n1,58
4,Cc1cccc(COc2nn3c(-c4nc(-c5cccnc5)no4)nnc3c3c2C2CCC3CC2)n1,3.3
5,Cc1noc(-c2nnc3c4c(c(OCc5cccnc5)nn23)C2CCC4CC2)n1,0.93
6,Cc1cccc(COc2nn3c(-c4cccs4)nnc3c3c2C2CCC3CC2)n1,4
7,Cc1cccc(COc2nn3c(-c4nc(-c5ccccc5)no4)nnc3c3c2C2CCC3CC2)n1,19.2
8,CCc1noc(-c2nnc3c4c(c(OCc5cccc(C)n5)nn23)C2CCC4CC2)n1,3.5
9,Cc1cccc(COc2nn3c(-c4nc(-c5ccncc5)no4)nnc3c3c2C2CCC3CC2)n1,2.1
10,Cc1cccc(COc2nn3c(-c4nc(C(C)C)no4)nnc3c3c2C2CCC3CC2)n1,6.5

# Target: GABA-A receptor; alpha-2/beta-3/gamma-2 (Homo sapiens) (UniProt P18507+P28472+P47869)
# Experiment: Percent change in electrophysiological response in Xenopus oocytes expressing Alpha2-beta3-gamma2 GABA-A receptor
# Format: functional, cell-based
# Details: Oocyte
# Procedure, shortened: (§1)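 Two-electrode voltage clamp on Xenopus oocytes injected with human GABA-A subunit cDNAs, 24-72 h expression, perfused with modified Barth's medium at pH 7.5, clamped between -40 and -70 mV. The GABA EC20 was titrated against a 3 mM GABA maximum. […] Result is % change of control current, mean ± SE of ≥4 oocytes.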
row,Structure (SMILES),Efficacy [%]
1,Cc1ccc(-c2nc3ccc(C)cn3c2CC(=O)N(C)C)cc1 [ZOLPIDEM],187
2,Cc1cccc(COc2nn3c(-c4ccoc4)nnc3c3c2C2CCC3CC2)n1,-5
3,Cc1cccc(COc2nn3c(-c4cc(C)on4)nnc3c3ccccc23)n1,12

# Target: T3, GABA-A receptor; alpha-2/beta-3/gamma-2 (Homo sapiens, UniProt P18507+P28472+P47869)
# T3 sequence (P18507 whole entry): T1 sequence (P18507 whole entry)
# T3 sequence (P28472 whole entry): T1 sequence (P28472 whole entry)
# T3 sequence (P47869 whole entry): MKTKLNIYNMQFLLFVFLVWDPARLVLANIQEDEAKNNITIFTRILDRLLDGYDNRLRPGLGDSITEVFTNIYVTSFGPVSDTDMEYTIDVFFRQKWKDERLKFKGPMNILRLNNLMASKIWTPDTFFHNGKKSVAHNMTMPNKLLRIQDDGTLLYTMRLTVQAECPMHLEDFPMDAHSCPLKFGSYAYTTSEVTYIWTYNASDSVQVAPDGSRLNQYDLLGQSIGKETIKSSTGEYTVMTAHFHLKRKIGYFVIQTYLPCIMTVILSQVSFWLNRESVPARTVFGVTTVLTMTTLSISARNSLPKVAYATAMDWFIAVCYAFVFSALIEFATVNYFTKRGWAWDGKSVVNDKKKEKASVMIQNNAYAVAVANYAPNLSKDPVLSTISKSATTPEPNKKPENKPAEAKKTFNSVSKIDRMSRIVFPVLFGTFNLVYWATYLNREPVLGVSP
# Experiment: Binding affinity towards human gamma-aminobutyric-acid A receptor alpha-2-beta-3-gamma-2 using [3H]Ro-151788 expressed in L(tk-) cells
# Format: cell-based
# Details: not given
row,Structure (SMILES),Ki [nM]
1,Cc1ccc(-c2nc3ccc(C)cn3c2CC(=O)N(C)C)cc1 [ZOLPIDEM],255
2,Cc1noc(-c2nnc3c4c(c(OCc5ccccc5C#N)nn23)C2CCC4CC2)n1,2.9
3,Cc1cccc(COc2nn3c(-c4csc(C)n4)nnc3c3c2C2CCC3CC2)n1,> 1000
4,Cc1cccc(COc2nn3c(-c4nc(-c5cccnc5)no4)nnc3c3c2C2CCC3CC2)n1,166
5,Cc1noc(-c2nnc3c4c(c(OCc5cccnc5)nn23)C2CCC4CC2)n1,5.7
6,Cc1cccc(COc2nn3c(-c4cccs4)nnc3c3c2C2CCC3CC2)n1,66
7,Cc1cccc(COc2nn3c(-c4nc(-c5ccccc5)no4)nnc3c3c2C2CCC3CC2)n1,203
8,CCc1noc(-c2nnc3c4c(c(OCc5cccc(C)n5)nn23)C2CCC4CC2)n1,34
9,Cc1cccc(COc2nn3c(-c4nc(-c5ccncc5)no4)nnc3c3c2C2CCC3CC2)n1,209
10,Cc1cccc(COc2nn3c(-c4nc(C(C)C)no4)nnc3c3c2C2CCC3CC2)n1,68.4

# Target: GABA-A receptor; alpha-5/beta-3/gamma-2 (Homo sapiens) (UniProt P18507+P28472+P31644)
# Experiment: Percent change in electrophysiological response in Xenopus oocytes expressing Alpha-5-beta-3-gamma-2 GABA-A receptor
# Format: functional, cell-based
# Details: Oocyte
# Procedure, shortened: as §1
row,Structure (SMILES),Efficacy [%]
1,Cc1cccc(COc2nn3c(-c4ccoc4)nnc3c3c2C2CCC3CC2)n1,-24
2,Cc1noc(-c2nnc3c4c(c(OCc5ccccc5C#N)nn23)C2CCC4CC2)n1,-45
3,Cc1cccc(COc2nn3c(-c4ccsc4)nnc3c3c2C2CCC3CC2)n1,7
4,Cc1cccc(COc2nn3c(-c4cc(C)on4)nnc3c3ccccc23)n1,-15

# Target: GABA-A receptor; alpha-1/beta-3/gamma-2 (Homo sapiens) (UniProt P14867+P18507+P28472)
# Experiment: Percent change in electrophysiological response in Xenopus oocytes expressing Alpha1-beta3-gamma2 GABA-A receptor
# Format: functional, cell-based
# Details: Oocyte
# Procedure, shortened: as §1
row,Structure (SMILES),Efficacy [%]
1,Cc1ccc(-c2nc3ccc(C)cn3c2CC(=O)N(C)C)cc1 [ZOLPIDEM],133
2,Cc1cccc(COc2nn3c(-c4ccoc4)nnc3c3c2C2CCC3CC2)n1,27
3,Cc1cccc(COc2nn3c(-c4cc(C)on4)nnc3c3ccccc23)n1,15

# Target: T4, GABA-A receptor; alpha-3/beta-3/gamma-2 (Homo sapiens, UniProt P18507+P28472+P34903)
# T4 sequence (P18507 whole entry): T1 sequence (P18507 whole entry)
# T4 sequence (P28472 whole entry): T1 sequence (P28472 whole entry)
# T4 sequence (P34903 whole entry): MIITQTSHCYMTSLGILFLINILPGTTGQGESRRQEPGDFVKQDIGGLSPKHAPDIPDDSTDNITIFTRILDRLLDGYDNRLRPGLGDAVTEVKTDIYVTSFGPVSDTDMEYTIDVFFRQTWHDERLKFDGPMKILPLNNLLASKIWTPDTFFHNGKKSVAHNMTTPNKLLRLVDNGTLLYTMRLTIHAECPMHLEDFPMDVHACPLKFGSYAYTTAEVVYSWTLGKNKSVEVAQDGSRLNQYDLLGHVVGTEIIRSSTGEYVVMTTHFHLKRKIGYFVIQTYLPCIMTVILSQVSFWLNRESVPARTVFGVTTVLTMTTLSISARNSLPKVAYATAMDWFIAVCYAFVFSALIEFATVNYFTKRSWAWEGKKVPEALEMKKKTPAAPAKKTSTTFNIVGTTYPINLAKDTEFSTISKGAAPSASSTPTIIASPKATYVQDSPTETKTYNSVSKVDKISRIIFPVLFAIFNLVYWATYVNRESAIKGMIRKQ
# Experiment: Binding affinity towards human gamma-aminobutyric-acid A receptor alpha-3-beta-3-gamma-2 using [3H]Ro-151788 expressed in L(tk-) cells
# Format: cell-based
# Details: not given
row,Structure (SMILES),Ki [nM]
1,Cc1ccc(-c2nc3ccc(C)cn3c2CC(=O)N(C)C)cc1 [ZOLPIDEM],609
2,Cc1noc(-c2nnc3c4c(c(OCc5ccccc5C#N)nn23)C2CCC4CC2)n1,1.7
3,Cc1cccc(COc2nn3c(-c4csc(C)n4)nnc3c3c2C2CCC3CC2)n1,> 1000
4,Cc1cccc(COc2nn3c(-c4nc(-c5cccnc5)no4)nnc3c3c2C2CCC3CC2)n1,69.6
5,Cc1noc(-c2nnc3c4c(c(OCc5cccnc5)nn23)C2CCC4CC2)n1,4.2
6,Cc1cccc(COc2nn3c(-c4cccs4)nnc3c3c2C2CCC3CC2)n1,22
7,Cc1cccc(COc2nn3c(-c4nc(-c5ccccc5)no4)nnc3c3c2C2CCC3CC2)n1,227
8,CCc1noc(-c2nnc3c4c(c(OCc5cccc(C)n5)nn23)C2CCC4CC2)n1,21
9,Cc1cccc(COc2nn3c(-c4nc(-c5ccncc5)no4)nnc3c3c2C2CCC3CC2)n1,26.4
10,Cc1cccc(COc2nn3c(-c4nc(C(C)C)no4)nnc3c3c2C2CCC3CC2)n1,83.9

# Target: GABA-A receptor; alpha-3/beta-3/gamma-2 (Homo sapiens) (UniProt P18507+P28472+P34903)
# Experiment: Percent change in electrophysiological response in Xenopus oocytes expressing Alpha3-beta3-gamma2 GABA-A receptor
# Format: functional, cell-based
# Details: Oocyte
# Procedure, shortened: as §1
row,Structure (SMILES),Efficacy [%]
1,Cc1ccc(-c2nc3ccc(C)cn3c2CC(=O)N(C)C)cc1 [ZOLPIDEM],142
2,Cc1cccc(COc2nn3c(-c4ccoc4)nnc3c3c2C2CCC3CC2)n1,-4
3,Cc1cccc(COc2nn3c(-c4cc(C)on4)nnc3c3ccccc23)n1,3
